According to ChEMBL document CHEMBL4038331 (J Med Chem, 2017):
The source made the active and inactive calls. No cut-off for these calls is given here.

Tests used:
Liver [1] = assay: Induction of basal oxygen consumption under nonphosphorylative conditions in rat liver mitochondria after 5 mins in presence of glutamate/malate; assay type: functional
In short: (§1)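 Glutamate/malate (10/5 mM) or succinate (5 mM) was the substrate, with compound 2.5–10 μM for 5 min (state 2). ADP was added (125 nmol glutamate/malate; 75 nmol succinate), then oligomycin 2 μg/mL, then FCCP 1 μM. RCR and ADP/O were calculated. Seven experiments.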

Liver [2] = assay: Induction of basal respiration in rat liver mitochondria measured 5 mins after ADP phosphorylation in presence of succinate; assay type: functional; in short: as §1
Liver [3] = assay: Increase in oligomycin-inhibited respiration in rat liver mitochondria after 5 mins in presence of succinate; assay type: functional; in short: as §1
Liver [4] = assay: Antioxidant activity in rat liver mitochondria assessed as inhibition of ADP/FeSO4-induced lipid peroxidation at 5 uM preincubated for 5 mins followed by ADP/FeSO4 addition; assay type: functional
In short: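 Rat liver mitochondria (2 mg) in 100 mM KCl, 10 mM Tris-HCl pH 7.6, with glutamate/malate (5/2.5 mM) at 37 °C. After 5 min with compound (5 μM), peroxidation was started with ADP/0.1 mM FeSO4. The lag phase of O2 consumption was measured by Clark electrode and expressed as % of control. Six experiments.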

Liver [5] = assay: Induction of ADP-stimulated respiration in rat liver mitochondria after 5 mins in presence of succinate; assay type: functional; in short: as §1
[6] = Antioxidant activity assessed as DPPH radical scavenging activity measured every minute for 45 mins; assay type: functional
In short: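 DPPH• ethanolic solution diluted to absorbance 0.72 ± 0.02 at 515 nm. Ethanolic test solutions (50–500 μM) were added in triplicate and read at 515 nm. Inhibition was taken against an ethanol blank (100% radical), and IC50 was read from dose–response curves.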

Liver [7] = assay: Induction of ADP-stimulated respiration in rat liver mitochondria after 5 mins in presence of glutamate/malate; assay type: functional; in short: as §1
[8] = Antioxidant activity assessed as GO radical scavenging activity measured for 30 mins in absence of light; assay type: functional
In short: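 Ethanolic GO• (5 mM stock) diluted to absorbance 1.00 ± 0.02 at 428 nm. Test solutions (5–75 μM in ethanol) were added in triplicate and read at 428 nm at room temperature. Inhibition was taken against an ethanol blank (100% radical).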

[9] = Redox potential of compound in Ag/AgCl-NaCl containing phosphate buffer at 0.1 mM at pH 7.4 by cyclic voltammetric analysis
In short: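 Voltammetry used a glassy carbon working electrode, Pt counter and Ag/AgCl reference. Compound was at 0.1 mM final (10 mM ethanolic stock) in pH 7.4 potassium phosphate electrolyte.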

[10] = Antioxidant activity assessed as ABTS radical scavenging activity measured each minute for 15 mins by spectrophotometric analysis; assay type: functional
In short: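 ABTS•+ generated from 7 mM ABTS plus potassium persulfate, held 16 h dark at room temperature, then diluted in ethanol to absorbance 0.72 ± 0.02. Ethanolic test solutions (10–500 μM) were added to radical solution in triplicate. Inhibition was taken against an ethanol blank (100% radical), and IC50 was read from dose–response curves.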

Liver [11] = assay: Decrease in oxidative phosphorylation efficiency in rat liver mitochondria assessed as reduction in respiratory control ratio after 5 mins in presence of glutamate/malate; assay type: functional; in short: as §1
Liver [12] = assay: Ratio of drug level in rat liver intra-mitochondria to extra-mitochondria at 1 uM in presence of succinate/valinomycin by TPP+-based electrode assay; assay type: ADME, tissue-based
In short: (§2)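 TPP+-selective electrode with rat liver mitochondria (0.5 mg/mL) in 120 mM KCl, 10 mM HEPES pH 7.2, 1 mM EGTA at 37 °C with rotenone 1.5 μM. Five 1 μM additions calibrated the electrode, then succinate 10 mM was added, then valinomycin 0.2 μg/mL. The accumulation ratio assumed a matrix volume of ~0.5 μL/mg with a binding correction.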

[13] = Lipophilicity of compound in Ag/AgCl-NaCl containing PET membrane assessed as tranfer potential at pH 7; assay type: physicochemical
In short: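 Transfer across a liquid–liquid interface on a microporous PET membrane, with 1,6-dichlorohexane organic phase containing BTPPATPBCl. A gelled 2 mM BTPPACl + 2 mM NaCl reference was used, with 10 mM Tris-HCl pH 7.0 aqueous electrolyte.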

Liver [14] = assay: Decrease in oxidative phosphorylation efficiency in rat liver mitochondria assessed as reduction in coupling between ATP systhesis and oxygen consumption after 5 mins in presence of succinate; assay type: functional; in short: as §1
Liver [15] = assay: Induction of basal respiration in rat liver mitochondria measured 5 mins after ADP phosphorylation in presence of glutamate/malate; assay type: functional; in short: as §1
Liver [16] = assay: Drug uptake in rat liver intra-mitochondria at 1 uM in presence of succinate/valinomycin by TPP+-based electrode assay; assay type: ADME, tissue-based; in short: as §2
Liver [17] = assay: Induction of membrane hyperpolarization in rat liver mitochondria assessed as change in repolarization potential at 2.5 uM; assay type: functional
In short: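 Safranine (5 μM) fluorescence (ex 495/em 586 nm) at 25 °C. Rat liver mitochondria (0.5 mg/2 mL) were in 200 mM sucrose, 1 mM KH2PO4, 10 mM Tris pH 7.4, 10 μM EGTA with glutamate/malate or succinate, after 5 min with 2.5–10 μM. ADP 25 nmol depolarised, then FCCP 1 μM was added. A valinomycin calibration in K+-free medium was used, five experiments.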

[18] = Induction of mPTP in energized rat liver mitochondria at 2.5 to 10 uM after 5 mins in presence of succinate by spectrophotometric analysis
Rattus norvegicus = species on record: Rattus norvegicus; assay: Inhibition of mPTP in energized rat liver mitochondria at 2.5 to 10 uM after 5 mins in presence of succinate by spectrophotometric analysis
Liver [19] = assay: Increase in oligomycin-inhibited respiration in rat liver mitochondria after 5 mins in presence of glutamate/malate; assay type: functional; in short: as §1
Liver [20] = assay: Drug uptake in rat liver extra-mitochondria at 1 uM in presence of succinate/valinomycin by TPP+-based electrode assay; assay type: ADME, tissue-based; in short: as §2
Liver [21] = assay: Induction of basal oxygen consumption under nonphosphorylative conditions in rat liver mitochondria after 5 mins in presence of succinate; assay type: functional; in short: as §1
Liver [22] = assay: Decrease in oxidative phosphorylation efficiency in rat liver mitochondria assessed as reduction in coupling between ATP systhesis and oxygen consumption after 5 mins in presence of glutamate/malate; assay type: functional; in short: as §1
[23] = Iron chelating activity in ammonium acetate buffer assessed as inhibition of [Fe(ferrozine)3]2+ formation at 100 uM at pH 6.7 measured after 10 mins by spectrophotometric analysis
In short: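 Ferrozine assay in ammonium acetate buffer pH 6.7. Compound (100 μM) plus ammonium iron(II) sulfate (20 μM) for 10 min, read at 562 nm. Ferrozine was added, incubated 10 min at 37 °C, and re-read at 562 nm. The first reading was subtracted, with a DMSO blank and EDTA = 100%. Three experiments.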

| Compound | Activity (Liver [1]) | Activity (Liver [2]) | Activity (Liver [3]) | inhibition (Liver [4]) | Activity (Liver [5]) | IC50 [6] | Activity (Liver [7]) | IC50 [8] | Activity [9] | IC50 [10] | Activity (Liver [11]) | Ratio (Liver [12]) | Activity [13] | Activity (Liver [14]) | Activity (Liver [15]) | Drug uptake (Liver [16]) | Activity (Liver [19]) | Drug uptake (Liver [20]) | Activity (Liver [21]) | Activity (Liver [22]) | also measured |
| --- | --- | --- | --- | --- | --- | --- | --- | --- | --- | --- | --- | --- | --- | --- | --- | --- | --- | --- | --- | --- | --- |
| CS(=O)(=O)[O-].O=C(/C=C/c1cc(O)c(O)c(O)c1)NCCCCCCCC[P+](c1ccccc1)(c1ccccc1)c1ccccc1 | Dose-dependent effect | Dose-dependent effect | Dose-dependent effect | Active | Dose-dependent effect | 14.7 µM | Dose-dependent effect | 2.3 µM | 0.046 V | 8.7 µM | Dose-dependent effect | 3900 | 0.423 V | Dose-dependent effect | Dose-dependent effect | 4.5 mM | Dose-dependent effect | 1 µM | Dose-dependent effect | Dose-dependent effect | Activity (Liver [17]): 25 mV; Activity [18]: Non-Toxic; inhibition (Rattus norvegicus): Active |
| O=C(O)/C=C/c1ccc(O)c(O)c1 [CAFFEIC ACID] | – | – | – | – | – | 18.1 µM | – | 3.4 µM | 0.168 V | 17.9 µM | – | – | – | – | – | – | – | – | – | – | – |
| CS(=O)(=O)[O-].O=C(/C=C/c1ccc(O)c(O)c1)NCCCCCCCC[P+](c1ccccc1)(c1ccccc1)c1ccccc1 | Dose-dependent effect | Dose-dependent effect | Dose-dependent effect | – | Dose-dependent effect | 28 µM | Dose-dependent effect | 2.8 µM | 0.17 V | 27.9 µM | Dose-dependent effect | 5100 | 0.345 V | Dose-dependent effect | Dose-dependent effect | 5.7 mM | Dose-dependent effect | 1.2 µM | Dose-dependent effect | Dose-dependent effect | Activity (Liver [17]): 10 mV; Activity [18]: Non-Toxic; inhibition (Rattus norvegicus): Active |
| CS(=O)(=O)[O-].O=C(/C=C/c1ccc(O)c(O)c1)NCC[P+](c1ccccc1)(c1ccccc1)c1ccccc1 | – | Dose-dependent effect | Dose-dependent effect | Active | Dose-dependent effect | 35.4 µM | Dose-dependent effect | 4.5 µM | 0.166 V | 33.3 µM | Dose-dependent effect | 600 | 0.572 V | Dose-dependent effect | Dose-dependent effect | 1.5 mM | Dose-dependent effect | 3.7 µM | Dose-dependent effect | Dose-dependent effect | – |
| O=C(O)CN(CCN(CC(=O)O)CC(=O)O)CC(=O)O | – | – | – | – | – | – | – | – | – | – | – | – | – | – | – | – | – | – | – | – | inhibition [23]: Active |
